Laboratory results taken from ChEMBL document CHEMBL1268999, “Triazolyl tryptoline derivatives as β-secretase inhibitors” (Bioorg Med Chem Lett, 2010).

How the values were obtained:
Beta-secretase 1 [1] = biological target: T1, Beta-secretase 1 (Homo sapiens, UniProt P56817); assay: Inhibition of human BACE1 at 5 uM
Summary of the method: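 Recombinant human BACE1 enzymatic assay with a FRET substrate (fluorescence resonance energy transfer read-out). Candidates were crude Cu(I)-catalysed azide–alkyne products made in microtiter plates with more than 80% conversion by LC–MS. They were diluted in 50 mM sodium acetate (pH 4.5) to 25 mM stocks, based on azide input.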

Beta-secretase 1 [2] = biological target: T1, Beta-secretase 1; assay: Inhibition of human recombinant BACE1 by FRET assay
Summary of the method: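 Recombinant human BACE1 assayed by fluorescence resonance energy transfer (FRET) cleavage of a FRET substrate. They were diluted in 50 mM sodium acetate (pH 4.5) to 25 mM stocks, based on azide input. A purified resynthesised compound was also tested.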

Cathepsin D = Cathepsin D (Homo sapiens, UniProt P07339); assay: Inhibition of human recombinant Cathepsin D by FRET assay
Chain of Cathepsin D (P07339 65-162 limits assumed): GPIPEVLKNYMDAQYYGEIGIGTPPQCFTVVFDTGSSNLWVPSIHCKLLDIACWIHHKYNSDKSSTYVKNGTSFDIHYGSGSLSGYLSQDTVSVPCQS
Chain of Cathepsin D (P07339 169-412 limits assumed): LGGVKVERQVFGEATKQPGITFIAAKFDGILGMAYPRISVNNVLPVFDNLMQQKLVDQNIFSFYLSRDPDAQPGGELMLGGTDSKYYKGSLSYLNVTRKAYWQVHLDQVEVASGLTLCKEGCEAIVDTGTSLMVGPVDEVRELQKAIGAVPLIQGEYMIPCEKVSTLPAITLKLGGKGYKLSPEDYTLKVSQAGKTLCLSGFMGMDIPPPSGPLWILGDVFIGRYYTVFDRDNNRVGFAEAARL

Cytochrome P450 2D6 = Cytochrome P450 2D6 (Homo sapiens, UniProt P10635); assay: Inhibition of CYP2D6; format: ADME
Chain of Cytochrome P450 2D6 (P10635 whole entry): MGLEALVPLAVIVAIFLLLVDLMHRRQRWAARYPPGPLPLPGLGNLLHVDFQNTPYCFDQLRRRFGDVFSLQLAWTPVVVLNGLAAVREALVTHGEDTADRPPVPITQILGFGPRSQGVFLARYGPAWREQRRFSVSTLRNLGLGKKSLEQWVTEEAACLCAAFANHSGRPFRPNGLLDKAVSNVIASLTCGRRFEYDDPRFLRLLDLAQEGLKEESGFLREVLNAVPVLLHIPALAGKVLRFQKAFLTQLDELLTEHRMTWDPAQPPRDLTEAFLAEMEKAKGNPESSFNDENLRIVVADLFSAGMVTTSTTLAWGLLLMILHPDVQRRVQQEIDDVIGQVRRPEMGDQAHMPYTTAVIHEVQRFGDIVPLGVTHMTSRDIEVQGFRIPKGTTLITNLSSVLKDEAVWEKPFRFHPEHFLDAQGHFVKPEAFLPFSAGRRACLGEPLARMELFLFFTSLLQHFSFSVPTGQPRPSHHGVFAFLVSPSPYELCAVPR
Summary of the method: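 CYP2D6 inhibition reported as a categorical score, where 0 = non-inhibitor.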

[3] = Protein binding in plasma; format: ADME, cell-free; conditions: read-out: PPB
Summary of the method: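 Plasma protein binding reported as a categorical level: 1 = binding >90%; 2 = binding >95%.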

Hepatocyte = assay: Toxicity in hepatocytes; format: cell-based
Rattus norvegicus = assay: Toxicity in po dosed rat; format: organism-based; conditions: in vivo
[4] = Solubility of the compound; format: physicochemical
Summary of the method: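 Aqueous solubility reported as a categorical level on a 0–3 scale, where 0 = extremely low and 3 = good.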

T1 sequence (P56817 whole entry): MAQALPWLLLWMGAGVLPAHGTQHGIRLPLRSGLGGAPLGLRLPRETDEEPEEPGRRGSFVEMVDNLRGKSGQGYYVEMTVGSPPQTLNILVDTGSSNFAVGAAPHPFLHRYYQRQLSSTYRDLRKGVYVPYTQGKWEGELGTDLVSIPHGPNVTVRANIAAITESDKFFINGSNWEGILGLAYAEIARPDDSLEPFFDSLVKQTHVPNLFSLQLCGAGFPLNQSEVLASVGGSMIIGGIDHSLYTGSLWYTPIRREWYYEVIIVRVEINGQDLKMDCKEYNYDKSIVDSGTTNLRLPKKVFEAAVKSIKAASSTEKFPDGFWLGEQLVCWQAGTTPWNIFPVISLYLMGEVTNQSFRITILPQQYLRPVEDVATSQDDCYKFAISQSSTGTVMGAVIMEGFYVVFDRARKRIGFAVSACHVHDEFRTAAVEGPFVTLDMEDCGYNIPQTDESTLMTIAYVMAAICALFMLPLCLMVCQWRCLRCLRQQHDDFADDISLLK

SMILES	inhibition (Beta-secretase 1 [1])	other results
OC1(c2cn(C[C@@H]3Cc4c([nH]c5ccccc45)CN3)nn2)CCCC1	< 50%	–
Cc1ccc(-c2cn(C[C@@H]3Cc4c([nH]c5ccccc45)CN3)nn2)cc1	< 50%	–
CCOC(OCC)c1cn(C[C@@H]2Cc3c([nH]c4ccccc34)CN2)nn1	< 50%	–
Cc1nnc(SCc2cn(C[C@@H]3Cc4c([nH]c5ccccc45)CN3)nn2)s1	< 50%	–
N#CCCc1cn(C[C@@H]2Cc3c([nH]c4ccccc34)CN2)nn1	< 50%	–
CC(O)c1cn(C[C@@H]2Cc3c([nH]c4ccccc34)CN2)nn1 (some centres undefined)	< 50%	–
c1ccc(SCc2cn(C[C@@H]3Cc4c([nH]c5ccccc45)CN3)nn2)cc1	< 50%	–
Nc1cccc(-c2cn(C[C@@H]3Cc4c([nH]c5ccccc45)CN3)nn2)c1	< 50%	–
c1ccc2c3c([nH]c2c1)CN[C@H](Cn1cc(Cn2ccnc2)nn1)C3	< 50%	–
COc1ccc2cc(-c3cn(C[C@@H]4Cc5c([nH]c6ccccc56)CN4)nn3)ccc2c1	> 50%	IC50 (Beta-secretase 1 [2]): 1490 nM; IC50 (Cathepsin D): > 100000 nM
CC(=O)CC(=O)NCc1cn(C[C@@H]2Cc3c([nH]c4ccccc34)CN2)nn1	< 50%	–
c1ccc2c(-c3cn(C[C@@H]4Cc5c([nH]c6ccccc56)CN4)nn3)cccc2c1	< 50%	–
c1ccc2c3c([nH]c2c1)CNCC3 [TRYPTOLINE]	–	inhibition (INH) (Cytochrome P450 2D6): Not Active; fraction unbound [3]: < 0.1; Activity (Hepatocyte): Non-toxic; LD50 (Rattus norvegicus): 701500 µg/g; solubility [4]: Soluble
OC1(c2cn(C[C@@H]3Cc4c([nH]c5ccccc45)CN3)nn2)c2ccccc2-c2ccccc21	< 50%	–
OC/C=C/c1cn(C[C@@H]2Cc3c([nH]c4ccccc34)CN2)nn1	< 50%	–
c1ccc2c3c([nH]c2c1)CN[C@H](Cn1cc(-c2ccsc2)nn1)C3	< 50%	–
CC(=O)c1ccc(-c2cn(C[C@@H]3Cc4c([nH]c5ccccc45)CN3)nn2)cc1	< 50%	–
OC(c1ccccc1)c1cn(C[C@@H]2Cc3c([nH]c4ccccc34)CN2)nn1 (some centres undefined)	< 50%	–
CCCC(O)c1cn(C[C@@H]2Cc3c([nH]c4ccccc34)CN2)nn1 (some centres undefined)	< 50%	–
c1ccc(-c2ccc(-c3cn(C[C@@H]4Cc5c([nH]c6ccccc56)CN4)nn3)cc2)cc1	< 50%	–
CC[C@H]1CN2CCc3c([nH]c4ccccc34)[C@H]2C[C@@H]1C[C@@H]1NCCc2c1[nH]c1ccccc21	–	inhibition (INH) (Cytochrome P450 2D6): Not Active; fraction unbound [3]: < 0.05; Activity (Hepatocyte): Toxic; LD50 (Rattus norvegicus): 235.5 µg/g; solubility [4]: Insoluble
c1ccc2c3c([nH]c2c1)CN[C@H](Cn1cc(COC2CCCCO2)nn1)C3 (some centres undefined)	< 50%	–
c1ccc2c3c([nH]c2c1)CN[C@H](Cn1cc(COC[C@H]2CO2)nn1)C3	< 50%	–
Fc1cc(F)cc(-c2cn(C[C@@H]3Cc4c([nH]c5ccccc45)CN3)nn2)c1	< 50%	–
